Where two headings read alike, the source gives them in different places.
How the values were obtained:
[1] = system: P. falciparum D10 (CQ-S) strain; experiment: Antiplasmodial activity against D10 strain; type: cell-based, Plasmodium falciparum; conditions: read-out: D10 IC50
[2] = system: P. falciparum W2 (CQ-R) strain; experiment: Antiplasmodial activity against W2 strain; type: cell-based, Plasmodium falciparum; conditions: read-out: W2 IC50
PfPMT = target: T1, PfPMT (Plasmodium falciparum, UniProt Q8IDQ9); experiment: PfPMT radiochemical methyltransferase assay; type: biochemical; conditions: 100 μM
T1 sequence (Q8IDQ9 1-266): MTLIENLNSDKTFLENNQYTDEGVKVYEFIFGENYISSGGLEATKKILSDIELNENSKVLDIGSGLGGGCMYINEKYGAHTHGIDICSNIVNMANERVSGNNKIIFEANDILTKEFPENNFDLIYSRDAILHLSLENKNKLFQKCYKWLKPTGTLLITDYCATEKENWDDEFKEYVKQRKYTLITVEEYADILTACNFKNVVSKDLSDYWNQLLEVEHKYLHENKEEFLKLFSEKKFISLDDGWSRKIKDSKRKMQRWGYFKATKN
How it was run: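 Recombinant PfPMT was expressed in and purified from E. coli. Activity was measured radiochemically with 2 µg enzyme in 0.1 M Hepes-KOH pH 8.0, 2 mM Na2EDTA, 10% glycerol and 5% DMSO. The reaction contained 30 µM SAM (including 100 nCi [methyl-14C]SAM) and 55 µM phosphoethanolamine. Inhibitors were screened at 100 µM; values are mean ± SD, n = 3.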

[3] = system: late stages Plasmodium gametocytes; conditions: read-out: in vitro IC50 against late stages Plasmodium gametocytes; different published assays; cited from earlier work
P. berghei liver stages = experiment: P. berghei liver-stage analysis in mouse primary hepatocytes; type: cell-based, Plasmodium berghei
How it was run: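 Mouse primary hepatocytes were infected with 20'000 mCherry-expressing P. berghei ANKA sporozoites. From 2 h post-infection, cells received a range of test compound concentrations or a matching DMSO control, with medium and drug renewed at 24 h. At 48 h, parasite number and size in unfixed cells were measured by automated microscopy (n = 4, SD). Groups were compared by one-way ANOVA with Dunnett's test.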

Cav1.2 channels = Cav1.2 channels (Rattus norvegicus, UniProt P22002); experiment: Whole-cell patch-clamp of IBa1.2 in single rat tail artery myocytes; type: cell-based; conditions: 30 μM
Cav1.2 channels, sequence (P22002 whole entry): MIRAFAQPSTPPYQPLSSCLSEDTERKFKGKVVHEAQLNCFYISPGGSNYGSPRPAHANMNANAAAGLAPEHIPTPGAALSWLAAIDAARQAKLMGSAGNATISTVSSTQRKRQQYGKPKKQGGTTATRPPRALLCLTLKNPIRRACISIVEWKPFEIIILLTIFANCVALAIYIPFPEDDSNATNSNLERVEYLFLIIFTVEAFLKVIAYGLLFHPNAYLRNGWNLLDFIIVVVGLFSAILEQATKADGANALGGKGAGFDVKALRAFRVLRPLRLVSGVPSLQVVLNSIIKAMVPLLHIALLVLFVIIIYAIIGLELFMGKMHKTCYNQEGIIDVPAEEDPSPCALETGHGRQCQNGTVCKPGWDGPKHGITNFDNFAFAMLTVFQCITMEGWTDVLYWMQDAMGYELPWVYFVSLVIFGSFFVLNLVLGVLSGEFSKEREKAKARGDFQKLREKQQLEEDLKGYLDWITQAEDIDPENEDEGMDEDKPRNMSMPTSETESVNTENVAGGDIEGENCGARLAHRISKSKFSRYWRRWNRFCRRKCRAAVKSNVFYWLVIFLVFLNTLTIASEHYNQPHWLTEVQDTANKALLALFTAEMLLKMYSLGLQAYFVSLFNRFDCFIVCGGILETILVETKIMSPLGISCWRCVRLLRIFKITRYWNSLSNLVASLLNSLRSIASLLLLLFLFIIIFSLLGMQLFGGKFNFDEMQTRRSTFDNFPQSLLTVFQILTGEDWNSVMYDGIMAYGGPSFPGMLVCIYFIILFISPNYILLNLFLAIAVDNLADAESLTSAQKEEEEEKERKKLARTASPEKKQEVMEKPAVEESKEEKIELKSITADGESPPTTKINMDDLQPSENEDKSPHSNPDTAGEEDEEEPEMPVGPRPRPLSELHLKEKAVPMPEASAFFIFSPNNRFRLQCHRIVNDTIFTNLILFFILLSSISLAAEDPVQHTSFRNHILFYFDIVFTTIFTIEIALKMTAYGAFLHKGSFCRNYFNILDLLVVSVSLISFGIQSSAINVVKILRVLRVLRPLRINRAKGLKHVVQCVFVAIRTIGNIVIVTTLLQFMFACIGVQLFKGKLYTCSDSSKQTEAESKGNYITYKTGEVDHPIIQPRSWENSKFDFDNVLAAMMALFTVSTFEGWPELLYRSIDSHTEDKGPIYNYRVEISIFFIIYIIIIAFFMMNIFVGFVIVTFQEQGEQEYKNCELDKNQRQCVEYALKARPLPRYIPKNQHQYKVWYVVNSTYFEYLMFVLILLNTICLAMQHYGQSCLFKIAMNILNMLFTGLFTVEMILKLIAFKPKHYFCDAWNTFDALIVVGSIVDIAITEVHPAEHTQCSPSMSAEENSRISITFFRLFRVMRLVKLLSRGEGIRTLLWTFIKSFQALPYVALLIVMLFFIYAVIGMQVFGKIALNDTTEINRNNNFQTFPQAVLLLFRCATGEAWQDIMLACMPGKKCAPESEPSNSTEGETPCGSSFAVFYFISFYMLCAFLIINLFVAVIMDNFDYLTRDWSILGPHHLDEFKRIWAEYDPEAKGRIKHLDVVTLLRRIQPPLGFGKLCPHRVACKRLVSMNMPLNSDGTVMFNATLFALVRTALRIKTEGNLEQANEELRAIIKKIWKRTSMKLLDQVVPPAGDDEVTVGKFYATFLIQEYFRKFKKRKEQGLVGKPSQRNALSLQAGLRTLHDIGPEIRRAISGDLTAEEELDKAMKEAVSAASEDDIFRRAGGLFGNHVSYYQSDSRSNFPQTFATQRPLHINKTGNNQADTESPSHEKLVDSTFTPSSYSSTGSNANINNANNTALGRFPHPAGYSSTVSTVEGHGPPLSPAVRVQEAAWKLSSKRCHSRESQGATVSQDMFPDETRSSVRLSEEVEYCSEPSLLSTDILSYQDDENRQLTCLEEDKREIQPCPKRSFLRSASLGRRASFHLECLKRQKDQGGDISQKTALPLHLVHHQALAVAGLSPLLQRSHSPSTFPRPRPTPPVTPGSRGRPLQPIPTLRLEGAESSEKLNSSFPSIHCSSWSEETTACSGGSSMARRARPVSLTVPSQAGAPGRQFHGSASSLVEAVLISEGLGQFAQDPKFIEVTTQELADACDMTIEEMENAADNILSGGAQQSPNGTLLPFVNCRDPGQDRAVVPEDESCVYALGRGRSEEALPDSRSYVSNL
Cav1.2 channels, sequence (P54290 25-944 partner limits assumed): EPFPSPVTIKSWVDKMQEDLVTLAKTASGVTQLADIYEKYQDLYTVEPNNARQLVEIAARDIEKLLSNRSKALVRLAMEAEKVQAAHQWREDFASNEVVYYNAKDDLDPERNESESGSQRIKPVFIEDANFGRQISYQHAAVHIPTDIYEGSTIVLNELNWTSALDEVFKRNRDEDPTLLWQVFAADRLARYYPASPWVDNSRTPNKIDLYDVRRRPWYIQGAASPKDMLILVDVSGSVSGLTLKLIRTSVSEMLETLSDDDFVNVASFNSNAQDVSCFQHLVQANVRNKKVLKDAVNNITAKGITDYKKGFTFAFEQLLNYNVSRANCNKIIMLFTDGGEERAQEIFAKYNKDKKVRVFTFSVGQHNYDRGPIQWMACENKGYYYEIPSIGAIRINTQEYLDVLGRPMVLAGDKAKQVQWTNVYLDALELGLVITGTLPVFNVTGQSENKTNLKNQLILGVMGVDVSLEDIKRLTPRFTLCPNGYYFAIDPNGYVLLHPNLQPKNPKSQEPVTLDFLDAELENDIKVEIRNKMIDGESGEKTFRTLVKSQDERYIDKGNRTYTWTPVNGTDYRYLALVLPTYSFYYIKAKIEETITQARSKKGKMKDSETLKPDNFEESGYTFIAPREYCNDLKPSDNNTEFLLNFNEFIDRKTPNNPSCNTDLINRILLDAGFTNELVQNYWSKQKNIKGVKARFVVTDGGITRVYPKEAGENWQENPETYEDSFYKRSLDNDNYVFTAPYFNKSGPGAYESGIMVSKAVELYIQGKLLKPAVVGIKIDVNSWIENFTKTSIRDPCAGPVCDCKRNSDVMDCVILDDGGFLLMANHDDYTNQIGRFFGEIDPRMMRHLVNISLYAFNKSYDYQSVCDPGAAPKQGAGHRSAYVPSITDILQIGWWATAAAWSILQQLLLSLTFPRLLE
Cav1.2 channels, sequence (P54290 945-1091 partner limits assumed): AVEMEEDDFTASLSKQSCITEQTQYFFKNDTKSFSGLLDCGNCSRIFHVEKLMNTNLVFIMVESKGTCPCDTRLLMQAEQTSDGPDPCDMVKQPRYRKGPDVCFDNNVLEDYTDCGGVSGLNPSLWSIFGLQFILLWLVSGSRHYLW
Cav1.2 channels, sequence (P54287 whole entry partner): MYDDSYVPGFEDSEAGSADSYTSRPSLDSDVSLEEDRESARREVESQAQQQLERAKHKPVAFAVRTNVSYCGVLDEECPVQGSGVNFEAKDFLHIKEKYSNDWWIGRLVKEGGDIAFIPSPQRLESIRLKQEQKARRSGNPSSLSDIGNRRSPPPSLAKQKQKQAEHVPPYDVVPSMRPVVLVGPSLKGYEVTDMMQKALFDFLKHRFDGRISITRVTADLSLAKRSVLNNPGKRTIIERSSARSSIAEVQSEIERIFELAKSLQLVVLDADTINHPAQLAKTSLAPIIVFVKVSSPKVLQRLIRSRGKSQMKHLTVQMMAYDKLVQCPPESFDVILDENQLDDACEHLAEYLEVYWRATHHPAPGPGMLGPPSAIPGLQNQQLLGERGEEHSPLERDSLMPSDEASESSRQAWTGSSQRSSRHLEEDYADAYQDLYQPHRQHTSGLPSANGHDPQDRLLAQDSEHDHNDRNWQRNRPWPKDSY
How it was run: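 Rat tail artery myocytes were isolated enzymatically (collagenase, 37 °C, 40–45 min), kept at 4 °C and used within two days. Whole-cell patch-clamp was run at 20–22 °C. The external solution held 5 mM Ba2+ and 30 mM TEA; the pipette solution was Cs+-based (pCa 8.4, pH 7.4). IBa was evoked by 250-ms pulses to 0 mV from −50 mV at 0.067 Hz, with recording once current had stabilised.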

[4] = system: Langendorff-isolated rat hearts; experiment: Cardiac mechanical function and ECG in Langendorff-isolated rat hearts; conditions: for Effect on left ventricular pressure (LVP): concentration-effect relationship; for Effect on coronary perfusion pressure (CPP): data not shown
How it was run: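 Rats heparinised (5000 U/kg) with xylazine (4 mg/kg), decapitated. Hearts perfused retrogradely via aorta at 10 mL/min with Krebs-Henseleit (95% O2-5% CO2, pH 7.4, 37 °C), equilibrated ≥20 min before drug. LVP by intraventricular latex balloon (end-diastolic 10 mmHg), systolic minus diastolic. CPP by inflow-line transducer. Surface ECG at 1 kHz: RR, HR, PQ, QRS, QT, Bazett-corrected QTc.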

[5] = system: male and female NF54 gametes; conditions: cited from earlier work
[6] = system: P. falciparum asexual and sexual stages; conditions: read-out: IC50 against P. falciparum asexual and sexual stages; cited from earlier work
[7] = system: P. falciparum NF54-HGL gametocytes; experiment: NF54-HGL gametocyte luciferase assay; type: cell-based, Plasmodium falciparum; conditions: read-out: GCT: NF54-HGL IC50
How it was run: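 Gametocytes came from a flask inoculated with 1% asexual parasites at 5% haematocrit in RPMI1640 with 10% human serum. Asexual stages were cleared with 50 mM NAG on days 4–9. Mostly stage IV cells were Percoll-purified on day 11 and plated at 5000 per well (final DMSO 0.1%). After 72 h at 37 °C, 3% O2, 4% CO2, viability was read as ONE-Glo luminescence.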

[8] = system: P. falciparum 3D7elo1-pfs16-CBG99 late-stage gametocytes; experiment: Gametocytocidal luciferase-based assay, 3D7elo1-pfs16-CBG99; type: cell-based, Plasmodium falciparum; conditions: 72 h, read-out: GCT: 3D7elo1-pfs16-CBG99 IC50
[9] = system: P. falciparum strain NF54 asexual blood stage parasites; experiment: NF54 asexual blood stage Sybrgreen DNA replication assay; type: cell-based, Plasmodium falciparum; conditions: read-out: NF54 IC50, CQ-S strain, 72 h
How it was run: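 Asexual NF54 parasites were seeded at 0.83% parasitaemia and 1.5% haematocrit in RPMI1640 with 10% human serum. Serial dilutions were made from DMSO stocks in medium (final DMSO 0.1%). Plates were incubated 72 h at 37 °C under 3% O2 and 4% CO2. Growth was read as SYBR Green fluorescence.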

CCN(CC)CCCC(C)Nc1ccnc2cc(Cl)ccc12 (stereo not shown) [Chloroquine, reference compound]
IC50 ([1]; Plasmodium falciparum, D10, 72 h): 0.026 µM
IC50 ([2]; Plasmodium falciparum, W2, 72 h): 0.31 µM

C[N+](C)(CCCNCc1ccc(-c2ccc(Cl)cc2Br)o1)Cc1ccccc1.[Cl-] [Compound 48, N-Benzyl-3-[(5-(4-chloro-2-bromophenyl)furan-2-yl-methyl)amino]-N,N-dimethylpropan-1-ammonium chloride]
Inhibitory activity against PfPMT (PfPMT): weak activity

CN(C)CCCNCc1ccc(-c2ccc(F)c(Cl)c2)o1 [Compound 2, N-[(5-(3-chloro-4-fluorophenyl)furan-2-yl)methyl]-N′,N′-dimethylpropane-1,3-diamine, reference compound]
IC50 [3]: < 1 µM

Clc1ccc(-c2ccc(CNCC3CCNCC3)o2)c(-c2ccccc2)c1 [Compound 25, 1-(5-(2-Phenyl-4-chlorophenyl)furan-2-yl)-N-(piperidin-4-ylmethyl)methanamine]
Parasite sizes (P. berghei liver stages; 48 hpi, mouse primary hepatocytes, different concentrations): Neither parasite numbers (Figure 2A) nor parasite sizes (Figure 2B) were significantly influenced
Parasite numbers per well (P. berghei liver stages; 48 h, mouse primary hepatocytes, different concentrations): no liver stage activity
Detached cell formation (P. berghei liver stages; detached cells at 65 hpi vs 48 h number): Neither concentration tested significantly inhibited detached cell formation
Effect on IBa1.2 current (Cav1.2 channels): blocked the current
Effect on left ventricular pressure (LVP) [4]: reduced left ventricular pressure (LVP) in a concentration-dependent manner
Effect on coronary perfusion pressure (CPP) [4]: leaving unaltered coronary perfusion pressure

N#Cc1ccc(-c2ccc(CNCC3CCNCC3)o2)cc1 [Compound 24, 1-(5-(4-Cyanophenyl)furan-2-yl)-N-(piperidin-4-3ylmethyl)methanamine]
Inhibitory activity against PfPMT (PfPMT): weak activity

Clc1cc(Br)ccc1-c1ccc(CNCC2CCNCC2)o1 [Compound 1, 1-(5-(4-Bromo-2-chlorophenyl)furan-2-yl)-N-(piperidin-4-ylmethyl)methanamine]
Inhibitory activity against PfPMT (PfPMT): weak activity
Activity on male and female NF54 gametes [5]: activity on both male and female NF54 gametes
IC50 [3]: < 1 µM
IC50 [6]: < 1 µM
Sinus arrhythmia [4]: 3 out of 4
Effect on left ventricular pressure (LVP) [4]: reduced left ventricular pressure (LVP) in a concentration-dependent manner
Effect on coronary perfusion pressure (CPP) [4]: leaving unaltered coronary perfusion pressure

CC[C@H](C)[C@H](NC(=O)[C@H]([C@@H](C)CC)N(C)C(C)=O)C(=O)N[C@H](C(=O)N[C@@H](CC(C)C)C(=O)[C@@]1(C)CO1)[C@@H](C)O [Epoxomycin, reference compound]
IC50 ([7]; Plasmodium falciparum, NF54, 72 h): 0.0007 µM
IC50 ([8]; Plasmodium falciparum): 0.007 µM

1-(5-Bromobenzothiophen-2-yl)-N-(piperidin-4-ylmethyl)methanamine [Compound 32]
IC50 ([1]; CQ-S strain, 72 h, pLDH): 1 µM
IC50 ([2]; CQ-R strain, 72 h, pLDH): 1.5 µM
IC50 ([7]; gametocytes predominantly stage IV, 72 h, luminescence): 0.053 µM
IC50 ([8]; late-stage gametocytes (stage IV–V), luciferase): 1.4 µM
IC50 [9]: 0.73 µM

Source: PMC5902032 (European journal of medicinal chemistry, 2018)
